Assay results of several laboratories.
Lines come from different studies, so protocols differ.
Target: TGF-beta receptor type-2 (TGFBR2, Homo sapiens, UniProt P37173)

SMILES	effect on	method	tested at	remaining binding
O=C(Nc1c[nH]nc1C(=O)NC1CCNCC1)c1cc(F)cc(F)c1	binding	competition with immobilised ligand	1 µM	90%
Cc1cnn2ncc(-c3ccnc(N(C)C)n3)c2c1	binding		1 µM	80%
COc1cnc(Nc2cccc(S(N)(=O)=O)c2)nc1N1CCN(c2ccccc2)C(=O)C1	binding	competition with immobilised ligand	1 µM	100%
O=C(c1ccc(Nc2nccc(-c3cc4ccccc4s3)n2)cc1)N1CCC(N2CCCC2)CC1	binding	competition with immobilised ligand	1 µM	88%
COc1cnc(Nc2cccc(S(N)(=O)=O)c2)nc1N1CCN(c2ccccc2)CC1	binding	competition with immobilised ligand	1 µM	100%
O=C1CCc2cc(Nc3cc(OC4CCOCC4)c([N+](=O)[O-])cc3Cl)ccc2N1	cell-free assay	competition with immobilised ligand	1 µM	98%
CN(C)c1nccc(-c2cnc3ncccn23)n1	binding		1 µM	76%
O=C(NS(=O)(=O)c1ccc(NCC2CCOCC2)c([N+](=O)[O-])c1)c1ccc(N2CCN(Cc3ccc(C(F)(F)F)cc3-c3ccc(Cl)cc3)CC2)cc1Oc1cnc2[nH]ccc2c1	cell-free assay	competition with immobilised ligand	1 µM	76%
C[C@@H]1CCN(c2nccc(-c3cnn4ncccc34)n2)C1	binding		1 µM	100%
C[C@@H](c1ccc(-n2cnc3c(N)ncnc32)cc1)N1CCc2nn(C)c(Cc3ccccc3)c2C1=O	binding	competition with immobilised ligand	0.1 µM	84%
CC1=C(C#N)C(c2ccc3c(c2)c(NC(=O)c2ccccc2C)nn3C)C(C#N)=C(C)N1	cell-free assay	competition with immobilised ligand	1 µM	99%
CN(CCCC(F)(F)F)c1nccc(-c2cnn3ncccc23)n1	binding		1 µM	73%
COCCOc1nc(-c2ccc(Cl)nc2)nc2c1CN(C(=O)c1ncn3ccccc13)CC2	cell-free assay	competition with immobilised ligand	0.1 µM	94%
c1cncc(-c2cccc(Nc3nccc(NC4CCCCC4)n3)c2)c1	binding	competition with immobilised ligand	10 µM	30%
COc1cc(-c2cn(C3CCc4c(F)cccc4N(CC(F)(F)F)C3=O)nn2)ccc1-n1cnc(C)c1 (stereo not drawn)	cell-free assay	competition with immobilised ligand	1 µM	100%
O=C(NCCCN1CCOCC1)c1ccc(Nc2ncc(Cl)c(-c3ccc(Cl)s3)n2)cc1	binding	competition with immobilised ligand	1 µM	100%
c1cnn2ncc(-c3ccnc(N4CCC45COC5)n3)c2c1	binding		1 µM	36%
O=C(c1ccc(Nc2ncc(Cl)c(-c3cc4ccccc4s3)n2)cc1)N1CCC(N2CCCC2)CC1	binding	competition with immobilised ligand	1 µM	84%
CC1=C(C#N)[C@@H](c2ccc3[nH]nc(C)c3c2)C(C#N)=C(c2ccc(Cl)cc2)N1	cell-free assay	competition with immobilised ligand	1 µM	74.6%
CC1CCCN1c1nccc(-c2cnn3ncccc23)n1 (stereo not drawn)	binding		1 µM	100%
CCN1CCN(Cc2ccc(C(=O)Nc3ccc(C)c(Oc4ccc5c(c4)CC(=O)N5)c3)cc2C(F)(F)F)CC1	binding	competition with immobilised ligand	1 µM	100%
